Our source for the EC50 and IC50 values is ChEMBL document CHEMBL1158589, “Benzimidazole and imidazole inhibitors of histone deacetylases: Synthesis and biological activity” (Bioorg Med Chem Lett, 2010).

The structures appear in SMILES notation.

One assay has as its system HL-60. In words: Cytotoxicity against human HL60 cells assessed as NADH level after 72 hrs by MTS cells. Type of assay: functional, cell-based. Particulars: HL-60, 72 h. In a few lines:
(§1)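 Human A549 lung, HL60 leukemia and PC3 prostate cancer lines incubated with compound for 72 h. Viability read by MTS colorimetric assay from remaining NADH; EC50 calculated; mean of at least two experiments.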

The target in assay [1] is T1, Protein deacetylase HDAC6 (Homo sapiens, UniProt Q9UBN7).
T1 sequence (Q9UBN7 whole entry): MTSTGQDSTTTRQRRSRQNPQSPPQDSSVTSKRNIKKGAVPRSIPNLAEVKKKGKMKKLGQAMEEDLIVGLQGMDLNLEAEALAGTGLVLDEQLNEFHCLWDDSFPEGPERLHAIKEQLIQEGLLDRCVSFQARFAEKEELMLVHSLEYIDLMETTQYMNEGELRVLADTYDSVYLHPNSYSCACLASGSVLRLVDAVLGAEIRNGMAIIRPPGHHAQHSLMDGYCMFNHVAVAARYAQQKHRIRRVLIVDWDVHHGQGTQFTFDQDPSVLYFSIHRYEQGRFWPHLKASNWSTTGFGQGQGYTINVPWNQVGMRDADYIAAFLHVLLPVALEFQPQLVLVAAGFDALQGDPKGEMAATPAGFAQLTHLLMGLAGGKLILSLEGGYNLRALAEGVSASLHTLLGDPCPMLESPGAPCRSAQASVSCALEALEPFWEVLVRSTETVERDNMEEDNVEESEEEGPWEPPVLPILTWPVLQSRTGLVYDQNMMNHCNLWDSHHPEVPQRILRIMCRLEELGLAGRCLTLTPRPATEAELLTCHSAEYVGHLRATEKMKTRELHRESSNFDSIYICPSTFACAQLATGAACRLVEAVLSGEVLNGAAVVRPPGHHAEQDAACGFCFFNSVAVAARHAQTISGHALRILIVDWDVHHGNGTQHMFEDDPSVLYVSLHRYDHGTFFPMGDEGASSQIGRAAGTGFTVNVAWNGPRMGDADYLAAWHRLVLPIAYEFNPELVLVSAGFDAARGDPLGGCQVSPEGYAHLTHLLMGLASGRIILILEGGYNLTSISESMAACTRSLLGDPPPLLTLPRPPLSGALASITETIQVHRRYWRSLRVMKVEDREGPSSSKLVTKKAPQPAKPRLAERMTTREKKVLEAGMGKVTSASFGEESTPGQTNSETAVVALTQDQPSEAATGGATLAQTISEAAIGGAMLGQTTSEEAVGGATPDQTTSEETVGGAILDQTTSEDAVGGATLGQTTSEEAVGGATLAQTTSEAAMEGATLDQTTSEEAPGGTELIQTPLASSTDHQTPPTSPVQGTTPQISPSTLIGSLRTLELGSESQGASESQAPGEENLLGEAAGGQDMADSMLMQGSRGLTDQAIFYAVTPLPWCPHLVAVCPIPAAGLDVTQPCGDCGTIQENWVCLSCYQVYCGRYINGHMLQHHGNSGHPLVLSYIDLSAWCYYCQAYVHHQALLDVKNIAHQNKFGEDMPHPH
In words: Inhibition of human recombinant HDAC6. In a few lines:
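Purified recombinant human HDAC-2 or HDAC-6 at known enzyme concentration with tBOC(Ac)-Lys-AMC as substrate. IC50 is the mean of at least three experiments.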

In another assay the target is T2, Histone deacetylase 8 (Homo sapiens, UniProt Q9BY41).
T2 sequence (Q9BY41 whole entry): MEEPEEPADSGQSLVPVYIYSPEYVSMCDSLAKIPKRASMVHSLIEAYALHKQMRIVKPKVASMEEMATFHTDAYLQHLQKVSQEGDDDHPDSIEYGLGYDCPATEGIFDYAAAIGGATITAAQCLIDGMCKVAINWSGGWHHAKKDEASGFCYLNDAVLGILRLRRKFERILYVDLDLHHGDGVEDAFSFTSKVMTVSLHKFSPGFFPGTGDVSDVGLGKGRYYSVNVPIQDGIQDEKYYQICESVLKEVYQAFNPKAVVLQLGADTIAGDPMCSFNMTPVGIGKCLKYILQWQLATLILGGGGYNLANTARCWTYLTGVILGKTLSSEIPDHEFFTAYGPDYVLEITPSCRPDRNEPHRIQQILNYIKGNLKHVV
The assay is described as follows: Inhibition of human recombinant HDAC8.

Another assay concerns PC-3. In words: Cytotoxicity against human PC3 cells assessed as NADH level after 72 hrs by MTS cells. The note with it: PC-3, 72 h. Type of assay: functional, cell-based. In a few lines: as §1
The test system of the next assay is A549. The assay is described as follows: Cytotoxicity against human A549 cells assessed as NADH level after 72 hrs by MTS cells. Type of assay: functional, cell-based. Particulars: A549, 72 h. Summed up:
as §1

For `Cc1c(Cc2ccccc2)nc(-c2cccc(/C=C/C(=O)NO)c2)n1CCN1CCOCC1`, the EC50 in the assay with HL-60 was 300 nM; with PC-3, 1000 nM; in the assay with A549, 4000 nM. Besides, the concentration for half-maximal inhibition (IC50) in assay [1] came to 79 nM; on Histone deacetylase 8, 50 nM.

For `CCN1CCC[C@@H](n2c(-c3cccc(/C=C/C(=O)NO)c3)nc3ccccc32)C1`, the EC50 in the assay on HL-60 was 30 nM; with PC-3, 50 nM; with A549, 200 nM. In addition, the concentration for half-maximal inhibition (IC50) in assay [1] turned out to be 79 nM; at Histone deacetylase 8, 120 nM.

In the case of `CN1CCC[C@H](n2c(-c3cccc(/C=C/C(=O)NO)c3)nc3ccccc32)C1`, the figures for the half-maximal effective concentration (EC50) in the assay on HL-60, in the assay on PC-3 and in the assay on A549 were 160 nM, 300 nM and 1200 nM, respectively. Also, the half-maximal inhibitory concentration (IC50) in assay [1] was 50 nM; at Histone deacetylase 8 it was 160 nM.

As for `O=C(/C=C/c1cccc(-c2nc3ccccc3n2CCc2ccccc2)c1)NO`, the values for the EC50 in the assay on HL-60, with PC-3 and with A549 were 300 nM, 400 nM and 2500 nM, respectively. In addition, the results for the concentration for half-maximal inhibition (IC50) (in assay [1]; at Histone deacetylase 8) were 31 nM and 25 nM, respectively.

Take `C[C@H](c1ccccc1)n1c(-c2cccc(/C=C/C(=O)NO)c2)nc2ccccc21`: the figures for the EC50 in the assay on HL-60, with PC-3 and in the assay with A549 were 3100 nM, 10000 nM and 16000 nM, respectively. Also, the IC50 in assay [1] is 40 nM; on Histone deacetylase 8, 20 nM.

For the molecule `Cc1nc(-c2cccc(/C=C/C(=O)NO)c2)n([C@@H]2CCCN(C)C2)c1-c1ccccc1`, the EC50 in the assay on HL-60 came out at 30 nM; with PC-3, 100 nM; in the assay with A549, 400 nM. Moreover, the IC50 came out at 79 nM in assay [1] and 100 nM at Histone deacetylase 8.

Regarding `O=C(/C=C/c1cccc(-c2nc3ccccc3n2CC2CCNCC2)c1)NO`, the EC50 with HL-60, in the assay with PC-3 and with A549 was over 50000 nM throughout. Further, the concentration for half-maximal inhibition (IC50) is 200 nM in assay [1] and 310 nM at Histone deacetylase 8.

With `Cc1c(Cc2ccccc2)nc(-c2cccc(/C=C/C(=O)NO)c2)n1[C@@H]1CCCN(C)C1`, the figures for the EC50 in the assay on HL-60, in the assay on PC-3 and in the assay with A549 were 20 nM, 100 nM and 200 nM, respectively. Further, the IC50 in assay [1] turned out to be 63 nM; on Histone deacetylase 8, 79 nM.

For the molecule `CCN1CCC[C@@H](n2c(-c3cccc(/C=C/C(=O)NO)c3)nc(C)c2C)C1`, the values for the EC50 with HL-60, in the assay with PC-3 and with A549 were 40 nM, 80 nM and 300 nM, respectively. Besides, the concentration for half-maximal inhibition (IC50) was determined as 120 nM in assay [1] and 100 nM at Histone deacetylase 8.

As for `Cc1nc(-c2cccc(/C=C/C(=O)NO)c2)n([C@@H]2CCCN(C(C)C)C2)c1-c1ccccc1`, the 50% effective concentration (EC50) in the assay with HL-60 amounted to 30 nM; in the assay on PC-3 it was 200 nM; in the assay with A549, 400 nM. For the same molecule, the figures for the half-maximal inhibitory concentration (IC50) (in assay [1]; on Histone deacetylase 8) were 100 nM and 40 nM, respectively.

For the molecule `CCN1CCCC(n2c(-c3cccc(/C=C/C(=O)NO)c3)nc3ccccc32)C1` (racemic), the EC50 turned out to be 60 nM in the assay on HL-60, 100 nM in the assay with PC-3 and 500 nM in the assay with A549. Further, the figures for the IC50 (in assay [1]; at Histone deacetylase 8) were 79 nM and 120 nM, respectively.

For `O=C(/C=C/c1cccc(-c2nc3ccccc3n2[C@@H]2CCCNC2)c1)NO`, the figures for the EC50 in the assay with HL-60, in the assay with PC-3 and in the assay with A549 were 100 nM, 100 nM and 1000 nM, respectively. Besides, the concentration for half-maximal inhibition (IC50) in assay [1] came to 79 nM; at Histone deacetylase 8, 120 nM.

Take `Cc1c(-c2ccccc2)nc(-c2cccc(/C=C/C(=O)NO)c2)n1[C@@H]1CCCN(C)C1`: the half-maximal effective concentration (EC50) in the assay on HL-60 was found to be 40 nM; in the assay on PC-3, 100 nM; in the assay with A549 it was 600 nM. Besides, the 50% inhibitory concentration (IC50) in assay [1] came out at 63 nM; at Histone deacetylase 8, 50 nM.

Regarding `Cc1c(-c2ccccc2)nc(-c2cccc(/C=C/C(=O)NO)c2)n1CCN1CCOCC1`, the values for the EC50 in the assay with HL-60, in the assay on PC-3 and in the assay with A549 were 300 nM, 1000 nM and 6300 nM, respectively. For the same molecule, the results for the IC50 (in assay [1]; on Histone deacetylase 8) were 63 nM and 79 nM, respectively.

With `O=C(/C=C/c1cccc(-c2nc3ccccc3n2-c2ccc(Cl)cc2)c1)NO`, the EC50 in the assay on HL-60 was determined as 800 nM; with PC-3, 2500 nM; in the assay on A549 it was 6300 nM. Moreover, the figures for the 50% inhibitory concentration (IC50) (in assay [1]; on Histone deacetylase 8) were 100 nM and 50 nM, respectively.

As for `CC(C)n1c(-c2cccc(/C=C/C(=O)NO)c2)nc2ccccc21`, the EC50 in the assay with HL-60 is 1000 nM; in the assay with PC-3, 2500 nM; in the assay on A549, 5000 nM. For the same molecule, the concentration for half-maximal inhibition (IC50) in assay [1] amounted to 100 nM; on Histone deacetylase 8, 40 nM.

Turning to `CN1CCCC(n2c(-c3cccc(/C=C/C(=O)NO)c3)nc3ccccc32)C1` (racemic), the values for the concentration giving a half-maximal response (EC50) in the assay on HL-60, with PC-3 and in the assay with A549 were 80 nM, 100 nM and 500 nM, respectively. The IC50 worked out at 79 nM in assay [1] and 160 nM at Histone deacetylase 8.

As to `Cc1nc(-c2cccc(/C=C/C(=O)NO)c2)n(CCN2CCOCC2)c1C`, the half-maximal effective concentration (EC50) with HL-60 was 1600 nM; with PC-3 it was 5000 nM; in the assay with A549 it was over 50000 nM. In addition, the IC50 is 160 nM in assay [1] and 200 nM at Histone deacetylase 8.

Regarding `O=C(/C=C/c1cccc(-c2nc3ccccc3[nH]2)c1)NO`, the EC50 in the assay with HL-60 amounted to 3100 nM; in the assay on PC-3, 10000 nM; in the assay with A549, 25000 nM. The IC50 in assay [1] is 100 nM; at Histone deacetylase 8, 63 nM.

As to `CCN1CCC[C@@H](n2c(-c3cccc(/C=C/C(=O)NO)c3)nc(Cc3ccccc3)c2C)C1`, the values for the EC50 in the assay on HL-60, with PC-3 and in the assay on A549 were 30 nM, 40 nM and 100 nM, respectively. In addition, the IC50 in assay [1] came out at 100 nM; at Histone deacetylase 8 it was 50 nM.

As to `Cc1c(Cc2ccccc2)nc(-c2cccc(/C=C/C(=O)NO)c2)n1CCc1ccccc1`, the EC50 is 200 nM with HL-60, 500 nM in the assay with PC-3 and 800 nM in the assay on A549. In addition, the values for the IC50 (in assay [1]; on Histone deacetylase 8) were 63 nM and 16 nM, respectively.

`Cc1c(-c2ccccc2)nc(-c2cccc(/C=C/C(=O)NO)c2)n1[C@@H]1CCCN(C(C)C)C1`: the results for the EC50 in the assay on HL-60, with PC-3 and with A549 were 40 nM, 100 nM and 500 nM, respectively. The IC50 in assay [1] is 79 nM; at Histone deacetylase 8 it was 31 nM.

The term EC50 denotes the concentration needed to bring the measured effect to its halfway point. One may read the IC50 as the concentration at which inhibition is half-maximal.
